The source made the active and inactive calls. No cut-off for these calls is given here.
Experiments:
HCT-116 = assay: Cytotoxicity against human HCT116 cells assessed as growth inhibition after 72 hrs by MTT assay; settings: HCT-116, 72 h
MCF7 = assay: Cytotoxicity against human MCF7 cells assessed as growth inhibition after 72 hrs by MTT assay; settings: MCF7, 72 h
MV4-11 [1] = assay: Induction of apoptosis in human MV4-11 cells assessed as late apoptotic cells at 0.003 uM after 24 hrs by annexin V-FITC/propidium iodide staining-based FACS flow cytometric analysis (reference value: 4.28%); assay type: functional
[2] = target: Vascular endothelial growth factor receptor 2 (Danio rerio) (UniProt Q5GIT4); assay: Inhibition of VEGFR2 in transgenic zebrafish embryo assessed as inhibition of intersegmental vessels formation at 5 uM measured 33 hrs post fertilization by fluorescence microscopic analysis
Summary of the method: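 FLK-1:EGFP transgenic zebrafish embryos, 10 per well, exposed at 28.5 °C from 15 to 31 hpf to compound in fish water at 1.25, 2.5 or 5 μM (diluted from a 10 mmol/L DMSO stock); 0.3% DMSO as vehicle control. Embryos were imaged at 33 hpf, and ISVs above the yolk extension were scored for length. n = 11, mean ± SD, ANOVA.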

Raji = assay: Cytotoxicity against human Raji cells assessed as growth inhibition after 72 hrs by MTT assay
[3] = Cmax in Sprague-Dawley rat at 10 mg/kg/day, po measured within 7 hrs; assay type: ADME, organism-based; design: dose 10 mg/kg/day, route oral; settings: in vivo
Jurkat = assay: Cytotoxicity against human Jurkat cells assessed as growth inhibition after 72 hrs by MTT assay
MV4-11 [4] = assay: Induction of apoptosis in human MV4-11 cells after 24 hrs by annexin V-FITC/propidium iodide staining-based FACS flow cytometric analysis; assay type: functional, cell-based
[5] = Apparent half life in Sprague-Dawley rat at 10 mg/kg/day, po; assay type: ADME, organism-based; design: route oral; settings: in vivo, read-out: t1/2(app) (converted)

Vascular endothelial growth factor receptor 2 (Danio rerio), sequence (Q5GIT4 whole entry): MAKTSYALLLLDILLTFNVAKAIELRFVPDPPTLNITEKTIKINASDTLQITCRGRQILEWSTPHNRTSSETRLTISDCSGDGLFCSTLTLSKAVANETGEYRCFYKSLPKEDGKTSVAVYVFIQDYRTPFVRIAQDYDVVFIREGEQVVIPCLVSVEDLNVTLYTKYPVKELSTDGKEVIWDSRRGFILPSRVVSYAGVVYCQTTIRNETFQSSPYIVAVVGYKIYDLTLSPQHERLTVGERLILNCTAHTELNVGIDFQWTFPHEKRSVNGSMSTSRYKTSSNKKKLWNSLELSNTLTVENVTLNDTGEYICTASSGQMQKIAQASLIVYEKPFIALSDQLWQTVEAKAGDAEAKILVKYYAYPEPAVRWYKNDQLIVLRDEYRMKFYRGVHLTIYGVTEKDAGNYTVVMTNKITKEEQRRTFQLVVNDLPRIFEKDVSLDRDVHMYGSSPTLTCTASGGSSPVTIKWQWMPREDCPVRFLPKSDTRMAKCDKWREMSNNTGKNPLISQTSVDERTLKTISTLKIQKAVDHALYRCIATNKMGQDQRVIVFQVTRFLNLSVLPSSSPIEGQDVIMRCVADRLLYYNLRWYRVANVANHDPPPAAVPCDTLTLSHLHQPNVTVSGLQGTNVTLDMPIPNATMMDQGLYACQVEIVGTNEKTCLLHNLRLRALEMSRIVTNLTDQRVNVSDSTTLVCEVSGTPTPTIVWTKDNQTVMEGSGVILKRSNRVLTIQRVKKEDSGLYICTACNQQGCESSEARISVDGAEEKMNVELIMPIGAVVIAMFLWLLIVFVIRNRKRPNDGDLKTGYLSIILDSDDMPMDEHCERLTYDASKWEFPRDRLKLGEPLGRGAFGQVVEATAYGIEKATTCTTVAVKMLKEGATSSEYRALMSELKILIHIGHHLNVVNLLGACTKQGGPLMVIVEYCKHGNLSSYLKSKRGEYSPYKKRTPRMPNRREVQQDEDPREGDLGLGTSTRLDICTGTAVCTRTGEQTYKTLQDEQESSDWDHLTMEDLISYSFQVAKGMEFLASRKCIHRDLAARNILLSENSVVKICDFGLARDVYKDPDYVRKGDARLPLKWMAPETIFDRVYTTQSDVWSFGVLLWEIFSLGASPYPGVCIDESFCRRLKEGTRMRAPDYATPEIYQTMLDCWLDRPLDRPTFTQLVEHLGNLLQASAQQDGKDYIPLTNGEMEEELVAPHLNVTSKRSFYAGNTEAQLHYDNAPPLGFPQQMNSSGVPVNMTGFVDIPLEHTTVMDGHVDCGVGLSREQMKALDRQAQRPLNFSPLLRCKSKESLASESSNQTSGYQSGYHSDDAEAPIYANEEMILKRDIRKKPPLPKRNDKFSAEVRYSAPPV

With `O=C(Nc1ccc(Oc2ncnc3[nH]ncc23)cc1)Nc1ccc(Cl)c(C(F)(F)F)c1` the IC50 (HCT-116) was > 10 µM, the IC50 (MCF7) was > 10 µM and the Activity (MV4-11 [1]) was 7.11%. For the same compound, the inhibition [2] was “Active”, the IC50 (Raji) was > 10 µM and the Cmax [3] was 15100 ng/mL. The IC50 (Jurkat) was 8.72 µM, the Activity (MV4-11 [4]) was “Dose-dependent effect” and the half-life [5] was 12.6 h.

Source: ChEMBL document CHEMBL2331331 (J Med Chem, 2013)
